Where “and” joins values, the source holds several entries; their conditions need not be identical. Identical values can stand only once.
Test system: HEK-293T
Assay: Multiplex assay against HEK293T
Type: toxicity, cell-based
Conditions: human, number of replicates 2
Procedure, shortened: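 Cells were classed with CellPathfinder machine-learning gating, first as Hoechst high-intensity objects or normal cells, then (normal cells) as healthy, pyknosed or fragmented nuclei, and finally (pyknosed cells) as mitotic or apoptotic. Staining of live cells at seeding used Hoechst33342, BioTracker Green Microtubule Cytoskeleton Dye, MitoTracker Red and Annexin V Alexa Fluor 680, with imaging on a CQ1 microscope at 37°C and 5% CO2 after compound addition. Tubulin, mitochondrial-mass and membrane-permeability phenotypes are per cents of healthy-nucleus cells.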

[1] = 12 h, 1 µM, compound concentration 1 uM
[2] = 12 h, 10 µM, compound concentration 10 uM
[3] = 24 h, 1 µM, compound concentration 1 uM
[4] = 24 h, 10 µM, compound concentration 10 uM
[5] = 48 h, 1 µM, compound concentration 1 uM
[6] = 48 h, 10 µM, compound concentration 10 uM

CN1CCCN(C(=O)c2cccc(-c3ccc(/C=C4/C(=O)Nc5ccc(Cl)cc54)o3)c2)CC1
Population Apoptotic (%) [1]: 58% and 72%
Population Fragmented Nuclei (%) [1]: 4%
Population Healthy Nuclei (%) [1]: 88% and 86%
Population Hoechst High Intensity Objects (%) [1]: 6%
Population Membrane Permeable-Phenotype (%) [1]: 3% and 2%
Population Mitochondria Different-Phenotype (%) [1]: 8% and 12%
Population Mitotic Cells (%) [1]: 41% and 27%
Population Normal (%) [1]: 93%
Population Pyknosed Nuclei (%) [1]: 6% and 9%
Population Tubulin-Different-Phenotype (%) [1]: 60% and 45%
Total Cell Count [1]: 923 and 535
Population Apoptotic (%) [2]: 67% and 62%
Population Fragmented Nuclei (%) [2]: 2% and 1%
Population Healthy Nuclei (%) [2]: 86% and 92%
Population Hoechst High Intensity Objects (%) [2]: 5% and 6%
Population Membrane Permeable-Phenotype (%) [2]: 7% and 4%
Population Mitochondria Different-Phenotype (%) [2]: 38% and 32%
Population Mitotic Cells (%) [2]: 32% and 37%
Population Normal (%) [2]: 94% and 93%
Population Pyknosed Nuclei (%) [2]: 11% and 6%
Population Tubulin-Different-Phenotype (%) [2]: 94% and 96%
Total Cell Count [2]: 365 and 416
Population Apoptotic (%) [3]: 57% and 72%
Population Fragmented Nuclei (%) [3]: 7% and 6%
Population Healthy Nuclei (%) [3]: 86% and 85%
Population Hoechst High Intensity Objects (%) [3]: 9%
Population Membrane Permeable-Phenotype (%) [3]: 2% and 1%
Population Mitochondria Different-Phenotype (%) [3]: 1% and 3%
Population Mitotic Cells (%) [3]: 42% and 27%
Population Normal (%) [3]: 90%
Population Pyknosed Nuclei (%) [3]: 6% and 8%
Population Tubulin-Different-Phenotype (%) [3]: 18% and 20%
Total Cell Count [3]: 1009 and 610
Population Apoptotic (%) [4]: 64% and 56%
Population Fragmented Nuclei (%) [4]: 4% and 2%
Population Healthy Nuclei (%) [4]: 79% and 90%
Population Hoechst High Intensity Objects (%) [4]: 2% and 4%
Population Membrane Permeable-Phenotype (%) [4]: 7% and 8%
Population Mitochondria Different-Phenotype (%) [4]: 34% and 29%
Population Mitotic Cells (%) [4]: 35% and 43%
Population Normal (%) [4]: 97% and 95%
Population Pyknosed Nuclei (%) [4]: 16% and 7%
Population Tubulin-Different-Phenotype (%) [4]: 84% and 87%
Total Cell Count [4]: 402 and 421
Population Apoptotic (%) [5]: 43% and 64%
Population Fragmented Nuclei (%) [5]: 16% and 12%
Population Healthy Nuclei (%) [5]: 81% and 84%
Population Hoechst High Intensity Objects (%) [5]: 6% and 5%
Population Membrane Permeable-Phenotype (%) [5]: 0%
Population Mitochondria Different-Phenotype (%) [5]: 1% and 4%
Population Mitotic Cells (%) [5]: 56% and 35%
Population Normal (%) [5]: 93% and 94%
Population Pyknosed Nuclei (%) [5]: 2%
Population Tubulin-Different-Phenotype (%) [5]: 14% and 15%
Total Cell Count [5]: 1019 and 606
Population Apoptotic (%) [6]: 60% and 55%
Population Fragmented Nuclei (%) [6]: 6%
Population Healthy Nuclei (%) [6]: 46% and 55%
Population Hoechst High Intensity Objects (%) [6]: 7% and 3%
Population Membrane Permeable-Phenotype (%) [6]: 3% and 2%
Population Mitochondria Different-Phenotype (%) [6]: 50% and 38%
Population Mitotic Cells (%) [6]: 39% and 44%
Population Normal (%) [6]: 92% and 96%
Population Pyknosed Nuclei (%) [6]: 47% and 38%
Population Tubulin-Different-Phenotype (%) [6]: 77% and 76%
Total Cell Count [6]: 403 and 446

CC1=C(C)C(=O)C(C(C)(C)CC(=O)N(CCCCSC[C@H]2O[C@@H](n3cnc4c(N)ncnc43)[C@H](O)[C@@H]2O)Cc2cccc(-c3ccc(Cl)cc3)c2)=C(C)C1=O
Population Apoptotic (%) [1]: 40% and 44%
Population Fragmented Nuclei (%) [1]: 4%
Population Healthy Nuclei (%) [1]: 89% and 86%
Population Hoechst High Intensity Objects (%) [1]: 6% and 7%
Population Membrane Permeable-Phenotype (%) [1]: 4% and 3%
Population Mitochondria Different-Phenotype (%) [1]: 10% and 11%
Population Mitotic Cells (%) [1]: 59% and 55%
Population Normal (%) [1]: 93% and 92%
Population Pyknosed Nuclei (%) [1]: 6% and 8%
Population Tubulin-Different-Phenotype (%) [1]: 71% and 70%
Total Cell Count [1]: 874 and 797
Population Apoptotic (%) [2]: 52% and 54%
Population Fragmented Nuclei (%) [2]: 2%
Population Healthy Nuclei (%) [2]: 82% and 81%
Population Hoechst High Intensity Objects (%) [2]: 7%
Population Membrane Permeable-Phenotype (%) [2]: 10% and 3%
Population Mitochondria Different-Phenotype (%) [2]: 48% and 51%
Population Mitotic Cells (%) [2]: 47% and 45%
Population Normal (%) [2]: 92%
Population Pyknosed Nuclei (%) [2]: 14% and 15%
Population Tubulin-Different-Phenotype (%) [2]: 88% and 92%
Total Cell Count [2]: 506 and 434
Population Apoptotic (%) [3]: 21% and 25%
Population Fragmented Nuclei (%) [3]: 8% and 6%
Population Healthy Nuclei (%) [3]: 87%
Population Hoechst High Intensity Objects (%) [3]: 8%
Population Membrane Permeable-Phenotype (%) [3]: 6% and 3%
Population Mitochondria Different-Phenotype (%) [3]: 2% and 5%
Population Mitotic Cells (%) [3]: 78% and 74%
Population Normal (%) [3]: 91%
Population Pyknosed Nuclei (%) [3]: 4% and 6%
Population Tubulin-Different-Phenotype (%) [3]: 50%
Total Cell Count [3]: 1418 and 1263
Population Apoptotic (%) [4]: 46% and 64%
Population Fragmented Nuclei (%) [4]: 3%
Population Healthy Nuclei (%) [4]: 81%
Population Hoechst High Intensity Objects (%) [4]: 7% and 9%
Population Membrane Permeable-Phenotype (%) [4]: 4% and 3%
Population Mitochondria Different-Phenotype (%) [4]: 62% and 59%
Population Mitotic Cells (%) [4]: 53% and 35%
Population Normal (%) [4]: 92% and 90%
Population Pyknosed Nuclei (%) [4]: 15% and 14%
Population Tubulin-Different-Phenotype (%) [4]: 88% and 93%
Total Cell Count [4]: 524 and 473
Population Apoptotic (%) [5]: 10% and 13%
Population Fragmented Nuclei (%) [5]: 24% and 15%
Population Healthy Nuclei (%) [5]: 74% and 81%
Population Hoechst High Intensity Objects (%) [5]: 10% and 9%
Population Membrane Permeable-Phenotype (%) [5]: 6% and 5%
Population Mitochondria Different-Phenotype (%) [5]: 0%
Population Mitotic Cells (%) [5]: 89% and 86%
Population Normal (%) [5]: 89% and 90%
Population Pyknosed Nuclei (%) [5]: 1% and 2%
Population Tubulin-Different-Phenotype (%) [5]: 25% and 28%
Total Cell Count [5]: 3744 and 2984
Population Apoptotic (%) [6]: 55% and 62%
Population Fragmented Nuclei (%) [6]: 4% and 5%
Population Healthy Nuclei (%) [6]: 87% and 88%
Population Hoechst High Intensity Objects (%) [6]: 6% and 10%
Population Membrane Permeable-Phenotype (%) [6]: 8% and 6%
Population Mitochondria Different-Phenotype (%) [6]: 47%
Population Mitotic Cells (%) [6]: 44% and 37%
Population Normal (%) [6]: 93% and 89%
Population Pyknosed Nuclei (%) [6]: 7% and 5%
Population Tubulin-Different-Phenotype (%) [6]: 93% and 92%
Total Cell Count [6]: 622 and 637

From ChEMBL document CHEMBL5303300, “EUbOPEN Chemogenomics Library - Multiplex” (2023)
